Source: paper PMC5116011 (The Journal of antibiotics, 2016)
≈ marks a conversion by molar mass, not a printed value. Like-named read-outs stand apart in the source and are kept apart here.

How the values were obtained:
S. pneumoniae R6 = assay: MIC, microbroth dilution in Mueller-Hinton broth; format: cell-based; settings: Streptococcus pneumoniae, R6, read-out: MIC SP
Method in brief: (§1)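 CLSI broth microdilution in cation-adjusted Mueller-Hinton broth. Inocula were grown from MH agar colonies in MH broth, with a final inoculum of 10^5 CFU/ml. Test compound final range was 200–0.2 µg/ml, incubated 37°C for 18–20 h. MIC was the lowest concentration preventing visible growth. Runs were at least duplicate, and the mean MIC was reported.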

[1] = test system: S. aureus -ATCC29213 (MSSA); assay: MIC, microbroth dilution in Mueller-Hinton broth; format: cell-based; settings: Staphylococcus aureus, read-out: MIC MSSA
Method in brief: as §1

[2] = test system: E. coli BW25113 ΔampC derivative JW4111-2; format: cell-based, Escherichia coli
P. aeruginosa PA01 = assay: MIC, microbroth dilution in Mueller-Hinton broth; format: cell-based, Pseudomonas aeruginosa; settings: for MIC PA MH+BP/CCCP: MH broth with 30 µg/ml 2,2′-bipyridyl and 50 µg/ml CCCP; for MIC PA +: with clavulanic acid (6µg/ml); for MIC: Pseudomonas aeruginosa
E. coli BW25113 = assay: MIC, microbroth dilution in Mueller-Hinton broth; format: cell-based, Escherichia coli; settings: for MIC EC MH+BP/CCCP: MH broth with 30 µg/ml 2,2′-bipyridyl and 50 µg/ml CCCP; for MIC EC +: with clavulanic acid (6µg/ml); for MIC: Escherichia coli
P. mirabilis ATCC 25933 = assay: MIC, microbroth dilution in Mueller-Hinton broth; format: cell-based; settings: Proteus mirabilis, ATCC25933, read-out: MIC PM
B. subtilis ATCC23857 = assay: MIC, microbroth dilution in Mueller-Hinton broth; format: cell-based; settings: Bacillus subtilis, ATCC23857, read-out: MIC BS
Method in brief: as §1

E. faecalis ATCC33186 = assay: MIC, microbroth dilution in Mueller-Hinton broth; format: cell-based; settings: Enterococcus faecalis, ATCC33186, read-out: MIC EF
Method in brief: as §1

S. pyogenes ATCC700294 = assay: MIC, microbroth dilution in Mueller-Hinton broth; format: cell-based; settings: Streptococcus pyogenes, ATCC700294, read-out: MIC SPy
Method in brief: as §1

[3] = test system: E. coli BW25113 ΔtolC derivative JW5503-1; assay: MIC, microbroth dilution in Mueller-Hinton broth; format: cell-based, Escherichia coli; settings: for MIC: Escherichia coli
B. anthracis sterne = assay: microbe, parasite or virus in culture; format: cell-based; settings: Bacillus anthracis, read-out: MIC BA
S. aureus NRS 70 (MRSA) = assay: MIC, microbroth dilution in Mueller-Hinton broth; format: cell-based; settings: Staphylococcus aureus, MRSA|NRS70, read-out: MIC MRSA
Method in brief: as §1

P. vulgaris ATCC 33420 = assay: MIC, microbroth dilution in Mueller-Hinton broth; format: cell-based; settings: Proteus vulgaris, ATCC33420, read-out: MIC PV
[4] = BW25113, read-out: MIC ECΔtolC MH
[5] = BW25113, read-out: MIC ECΔtolC MH+BP
[6] = BW25113, read-out: MIC EC, E. coli BW25113, Mueller-Hinton broth (Table 2)

Compound: CCN1CCN(C(=O)N[C@@H](C(=O)N[C@@H]2C(=O)N3[C@@H]2SC(C)(C)[C@@H]3C(=O)O)c2ccccc2)C(=O)C1=O [piperacillin, reference compound]
- MIC (S. pneumoniae R6): < 0.2 µg/mL
- MIC [1]: < 0.2 µg/mL
- MIC ([2]; Escherichia coli, BW25113, read-out: MIC ECΔampC −): 1.56 µg/mL (≈ 3.01 µM)
- MIC ECΔampC + [2]: 1.56 µg/mL
- MIC PA MH+BP/CCCP (P. aeruginosa PA01; P. aeruginosa PA01): 3.13 µg/mL (≈ 6.05 µM)
- MIC PA + (P. aeruginosa PA01; P. aeruginosa PA01): 3.13 µg/mL
- MIC (P. aeruginosa PA01; PA01, read-out: MIC PA MH+CCCP): 3.13 µg/mL (≈ 6.05 µM)
- MIC EC MH+BP/CCCP (E. coli BW25113; E. coli BW25113): 0.78 µg/mL (≈ 1.51 µM)
- MIC EC + (E. coli BW25113; E. coli BW25113): 3.13 µg/mL
- MIC (E. coli BW25113; BW25113, read-out: MIC EC MH+BP): 1.56 µg/mL (≈ 3.01 µM)
- MIC (P. mirabilis ATCC 25933): 0.19 µg/mL (≈ 0.367 µM)
- MIC (B. subtilis ATCC23857): 0.39 µg/mL (≈ 0.754 µM)
- MIC (E. faecalis ATCC33186): 3.13 µg/mL (≈ 6.05 µM)
- MIC (S. pyogenes ATCC700294): < 0.2 µg/mL
- MIC ([3]; BW25113, read-out: MIC ECΔtolC): 1.56 µg/mL (≈ 3.01 µM)
- MIC [3, 4]: 0.09 µg/mL (≈ 0.174 µM)
- MIC [3, 5]: 0.09 µg/mL (≈ 0.174 µM)
- MIC (B. anthracis sterne): 0.39 µg/mL (≈ 0.754 µM)
- MIC (S. aureus NRS 70 (MRSA)): 25 µg/mL (≈ 48.3 µM)
- MIC (P. vulgaris ATCC 33420): 1.56 µg/mL (≈ 3.01 µM)

Compound: CC1(C)SC2C(NC(=O)C(NC(=O)C3=C(O)C(Cc4ccco4)NC3=O)c3ccccc3)C(=O)N2C1C(=O)O (stereo not drawn) [Compound 3002]
- MIC (S. pneumoniae R6): 0.39 µg/mL (≈ 0.703 µM)
- MIC [1]: 0.78 µg/mL (≈ 1.41 µM)
- MIC ECΔampC + [2]: 6.25 µg/mL
- MIC PA MH+BP/CCCP (P. aeruginosa PA01; P. aeruginosa PA01): 3.13 µg/mL (≈ 5.64 µM)
- MIC PA + (P. aeruginosa PA01; P. aeruginosa PA01): 3.13 µg/mL
- MIC (P. aeruginosa PA01; PA01, read-out: MIC PA): 12.5 µg/mL (≈ 22.5 µM)
- MIC (P. aeruginosa PA01; PA01, read-out: MIC PA MH): 12.5 µg/mL (≈ 22.5 µM)
- MIC (P. aeruginosa PA01; PA01, read-out: MIC PA MH+BP): 12.5 µg/mL (≈ 22.5 µM)
- MIC (P. aeruginosa PA01; PA01, read-out: MIC PA MH+CCCP): 6.25 µg/mL (≈ 11.3 µM)
- MIC (P. aeruginosa PA01; PA01, read-out: MIC PA −): 12.5 µg/mL (≈ 22.5 µM)
- MIC EC MH+BP/CCCP (E. coli BW25113; E. coli BW25113): 1.56 µg/mL (≈ 2.81 µM)
- MIC EC (E. coli BW25113; E. coli BW25113, Mueller-Hinton broth (Table 2)): 6.25 µg/mL (≈ 11.3 µM)
- MIC EC + (E. coli BW25113; E. coli BW25113): 6.25 µg/mL
- MIC (E. coli BW25113; [6]): 6.25 to 12.5 µg/mL (≈ 11.3 to 22.5 µM)
- MIC (P. mirabilis ATCC 25933): 1.56 µg/mL (≈ 2.81 µM)
- MIC (B. subtilis ATCC23857): 1.56 µg/mL (≈ 2.81 µM)
- MIC (E. faecalis ATCC33186): 25 µg/mL (≈ 45.1 µM)
- MIC (S. pyogenes ATCC700294): 0.39 µg/mL (≈ 0.703 µM)
- MIC ECΔtolC MH+BP/CCCP [3]: 0.78 µg/mL (≈ 1.41 µM)
- MIC ECΔtolC MH+CCCP [3]: 1.56 µg/mL (≈ 2.81 µM)
- MIC (B. anthracis sterne): 3.13 µg/mL (≈ 5.64 µM)
- MIC (S. aureus NRS 70 (MRSA)): 50 µg/mL (≈ 90.2 µM)
- MIC (P. vulgaris ATCC 33420): 25 µg/mL (≈ 45.1 µM)

Compound: CC1(C)S[C@@H]2[C@H](NC(=O)[C@H](N)c3ccccc3)C(=O)N2[C@H]1C(=O)O [ampicillin, reference compound]
- MIC (S. pneumoniae R6): < 0.2 µg/mL
- MIC [1]: < 0.2 µg/mL
- MIC ECΔampC + [2]: 1.56 µg/mL
- MIC PA (P. aeruginosa PA01; P. aeruginosa PA01, Mueller-Hinton broth (Table 2)): >200 µg/mL
- MIC PA + (P. aeruginosa PA01; P. aeruginosa PA01): 100 µg/mL
- MIC (P. aeruginosa PA01; PA01, read-out: MIC PA): > 200 µg/mL
- MIC (P. aeruginosa PA01; PA01, read-out: MIC PA MH): > 200 µg/mL
- MIC (P. aeruginosa PA01; PA01, read-out: MIC PA MH+BP): > 200 µg/mL
- MIC (P. aeruginosa PA01; PA01, read-out: MIC PA MH+CCCP): > 200 µg/mL
- MIC (P. aeruginosa PA01; PA01, read-out: MIC PA −): > 200 µg/mL
- MIC EC MH+BP/CCCP (E. coli BW25113; E. coli BW25113): 0.78 µg/mL (≈ 2.23 µM)
- MIC EC + (E. coli BW25113; E. coli BW25113): 1.56 µg/mL
- MIC (E. coli BW25113; [6]): 3.13 µg/mL (≈ 8.96 µM)
- MIC (P. mirabilis ATCC 25933): 3.13 µg/mL (≈ 8.96 µM)
- MIC (B. subtilis ATCC23857): < 0.2 µg/mL
- MIC (E. faecalis ATCC33186): 3.13 µg/mL (≈ 8.96 µM)
- MIC (S. pyogenes ATCC700294): < 0.2 µg/mL
- MIC ECΔtolC MH+BP/CCCP [3]: 0.39 µg/mL (≈ 1.12 µM)
- MIC ECΔtolC MH+CCCP [3]: 1.56 µg/mL (≈ 4.46 µM)
- MIC (B. anthracis sterne): < 0.2 µg/mL
- MIC (S. aureus NRS 70 (MRSA)): 50 µg/mL (≈ 143 µM)
- MIC (P. vulgaris ATCC 33420): 100 µg/mL (≈ 286 µM)

Compound: CC(C)C1NC(=O)C(C(=O)NC(C(=O)NC2C(=O)N3C2SC(C)(C)C3C(=O)O)c2ccccc2)=C1O (stereo not drawn) [Compound 2744]
- MIC (S. pneumoniae R6): 0.39 µg/mL (≈ 0.755 µM)
- MIC [1]: 1.56 µg/mL (≈ 3.02 µM)
- MIC ECΔampC + [2]: 12.5 µg/mL
- MIC PA MH+BP/CCCP (P. aeruginosa PA01; P. aeruginosa PA01): 25 µg/mL (≈ 48.4 µM)
- MIC PA + (P. aeruginosa PA01; P. aeruginosa PA01): 25 µg/mL
- MIC (P. aeruginosa PA01; PA01, read-out: MIC PA): 25 µg/mL (≈ 48.4 µM)
- MIC (P. aeruginosa PA01; PA01, read-out: MIC PA MH): 25 µg/mL (≈ 48.4 µM)
- MIC (P. aeruginosa PA01; PA01, read-out: MIC PA MH+BP): 50 µg/mL (≈ 96.8 µM)
- MIC (P. aeruginosa PA01; PA01, read-out: MIC PA MH+CCCP): 12.5 µg/mL (≈ 24.2 µM)
- MIC (P. aeruginosa PA01; PA01, read-out: MIC PA −): 25 µg/mL (≈ 48.4 µM)
- MIC EC MH+BP/CCCP (E. coli BW25113; E. coli BW25113): 25 µg/mL (≈ 48.4 µM)
- MIC EC + (E. coli BW25113; E. coli BW25113): 25 µg/mL
- MIC (E. coli BW25113; [6]): 100 µg/mL (≈ 194 µM)
- MIC (P. mirabilis ATCC 25933): 12.5 µg/mL (≈ 24.2 µM)
- MIC (B. subtilis ATCC23857): 3.13 µg/mL (≈ 6.06 µM)
- MIC (E. faecalis ATCC33186): 12.5 µg/mL (≈ 24.2 µM)
- MIC (S. pyogenes ATCC700294): 0.78 µg/mL (≈ 1.51 µM)
- MIC ([3]; BW25113, read-out: MIC ECΔtolC): 3.13 µg/mL (≈ 6.06 µM)
- MIC [3, 4]: 3.13 µg/mL (≈ 6.06 µM)
- MIC [3, 5]: 3.13 µg/mL (≈ 6.06 µM)
- MIC ECΔtolC MH+BP/CCCP [3]: 0.78 µg/mL (≈ 1.51 µM)
- MIC ECΔtolC MH+CCCP [3]: 1.56 µg/mL (≈ 3.02 µM)
- MIC (B. anthracis sterne): 6.25 µg/mL (≈ 12.1 µM)
- MIC (S. aureus NRS 70 (MRSA)): 25 µg/mL (≈ 48.4 µM)
- MIC (P. vulgaris ATCC 33420): 12.5 µg/mL (≈ 24.2 µM)
